In article PMC4109288 (Lancet, 2012):
Marks after values point to notes of the source that are not given here.

Legend:
[1] = cited from earlier work; for Penetration of the blood-brain barrier: in vivo
[2] = tested on: BRAF-mutant metastatic melanoma; conditions: cited from earlier work
[3] = tested on: K601E BRAF-mutant cell line; conditions: cited from earlier work
[4] = tested on: V600 BRAF-mutant melanoma with untreated brain metastases; experiment: RP2D expansion, brain lesion assessment by MRI and PFS; assay type: in vivo, human
How it was run: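 Expansion cohort of patients with asymptomatic, untreated brain metastases ≥3 mm and no prior resection, stereotactic radiosurgery or whole-brain radiotherapy, given 150 mg BID. BRAF was centrally genotyped. Lesions were imaged by gadolinium-enhanced T1-weighted MRI, first at 6 weeks and then every 9 weeks. Sum of diameters of lesions ≥3 mm at baseline was expressed as % change from baseline. RECIST 1.0 applied. PFS by Kaplan–Meier.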

[5] = Phase I trial: safety and tolerability, adverse events; conditions: in vivo
BRAF wild-type melanoma = experiment: Tumour response in BRAF wild-type melanoma; assay type: in vivo, human; conditions: three patients with BRAF wild-type melanoma
How it was run: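 Patients had histologically confirmed incurable solid tumours, ECOG ≤1, and received accelerated dose titration from 12 mg daily on 21-day cycles until progression or intolerable toxicity. Response was assessed by RECIST 1.0. Baseline imaging was within 35 days. Restaging was at 9 weeks (escalation) or 6 weeks (expansion), then every 9 weeks.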

tumour FDG uptake = experiment: FDG-PET imaging at baseline and Week 2; assay type: in vivo, human; conditions: 35 mg QD–300 mg BID, Week 2
How it was run: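 Pharmacodynamic FDG-PET imaging at baseline and on Day 15 of daily dabrafenib-class dosing. Patients were in the accelerated dose-titration cohorts, which started at 12 mg daily on 21-day cycles.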

[6] = tested on: non-V600E BRAF-mutant melanoma; experiment: Tumour response and PFS in melanoma with non-V600E BRAF mutations; assay type: in vivo, human
How it was run: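 Melanoma patients with V600K or non-V600 or complex BRAF mutations, treated at all dose levels (titration from 12 mg daily, 21-day cycles). Response was assessed by RECIST 1.0 with restaging at 9 or 6 weeks, then every 9 weeks, and 95% exact CIs were given. PFS was estimated by Kaplan–Meier from first dose. Treatment duration ran from first dose to last dose or the 25 March 2011 data cut.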

[7] = among the eight patients who progressed

CCCS(=O)(=O)Nc1ccc(F)c(C(=O)c2c[nH]c3ncc(-c4ccc(Cl)cc4)cc23)c1F [vemurafenib]
Penetration of the blood-brain barrier [1]: neither vemurafenib nor dabrafenib demonstrate penetration | Reduction in risk of death ([2]; Phase III, first-line vs dacarbazine, V600E mutant metastatic melanoma): 63% | Unconfirmed responses ([2]; V600E BRAF-mutant metastatic melanoma, Phase I): 81% | Confirmed response rate ([2]; V600E-mutant BRAF metastatic melanoma, Phase III vs dacarbazine): 48% | Photosensitivity [2]: commonly reported | Response rate ([2]; ten of 336 patients carrying the V600K mutation, Phase III): 40% | Inhibition in cell line with K601E mutation [3]: less inhibition

CC(C)(C)c1nc(-c2cccc(NS(=O)(=O)c3c(F)cccc3F)c2F)c(-c2ccnc(N)n2)s1 [dabrafenib, Dabrafenib]
Patients achieving complete resolution of all brain lesions ([4]; RP2D): four of ten | Patients with decreasing size of extracranial metastases ([4]; among patients with responding brain lesions): all nine | Patients with site of progression in extracranial sites alone [4, 7]: three | Patients with site of progression in the brain alone [4, 7]: three | Survival at 5 months ([4]; n=10): All patients were alive at 5 months | Time at which the most durable responder met criteria for progressive disease ([4]; remains on study at 19 months): 15 months | Patients experiencing AEs higher than grade 2 ([5]; human): 24% | Patients requiring dose reductions ([5]; human): 7% | Patients requiring dose reductions for fatigue ([5]; human): 2% | Patients requiring dose reductions for neutropenia ([5]; human): 1% | Patients requiring dose reductions for pyrexia ([5]; human): 3% | Patients with arthralgia of grade 2 or higher ([5]; human): less than 5% | Patients with dose-limiting toxicities (DLTs) ([5]; human): three of 20 | Patients with pyrexia as a serious AE ([5]; human): 4% | Patients with treatment-related actinic keratosis ([5]; human): 10% | Patients with treatment-related fatigue grade 2 or higher ([5]; human): 8% | Patients with treatment-related hyperkeratosis ([5]; human): 26% | Patients with treatment-related hyperkeratotic lesions of grade 2 or above ([5]; human): 3% | Patients with treatment-related pyrexia ([5]; human): 20% | Patients with treatment-related pyrexia grade 2 or higher ([5]; human): 6% | Range of onset of cutaneous SCC ([5]; human): 9 to 217 days | Range of time to first pyrexia ([5]; human): 1 to 532 days | Treatment-related cutaneous squamous cell carcinoma, grade 2 or higher, Total ([5]; human): 20 (11) ^* n (%) | Treatment-related cutaneous squamous cell carcinoma, toxicity grade 2 ([5]; human): 0 n (%) | Treatment-related cutaneous squamous cell carcinoma, toxicity grade 3 ([5]; human): 20 (11) n (%) | Treatment-related fatigue, grade 2 or higher, Total ([5]; human): 14 (8) n (%) | Treatment-related fatigue, toxicity grade 2 ([5]; human): 12 (7) n (%) | Treatment-related fatigue, toxicity grade 3 ([5]; human): 2 (1) n (%) | Treatment-related pyrexia, grade 2 or higher, Total ([5]; human): (6) n (%) | Treatment-related pyrexia, toxicity grade 2 ([5]; human): 10 (5) n (%) | Treatment-related pyrexia, toxicity grade 3 ([5]; human): 1 (<1) n (%) | Non-cutaneous SCC [5]: not observed | Patients with keratoacanthoma [5]: three | Photosensitivity [5]: not observed | Recurrence or metastasis of cutaneous SCC after local excision [5]: no recurrence or metastasis was observed | Penetration of the blood-brain barrier [1]: neither vemurafenib nor dabrafenib demonstrate penetration | Penetration of the intact blood–brain barrier by the parent drug ([1]; preclinical, after single-dose administration, ref unpublished data): minimal penetration | Responses (BRAF wild-type melanoma): no responses were observed | Patients with decrease in mean SUVmax of tumour FDG uptake vs baseline (tumour FDG uptake; 53 of 56 patients): 95% | Median decrease in mean SUVmax of tumour FDG uptake (tumour FDG uptake; 56 patients): 60% | Range of percentage change from baseline in mean SUVmax (tumour FDG uptake; 56 patients): −100% to 19 | Patients who received treatment for at least 6 months ([6]; V600K, all dose levels, nine patients): 50% | Responses ([6]; three patients with non-V600 or complex BRAF mutations): no responses were observed
